Bioassay records as filed in PubChem.
This is a sample that favours compounds with a hit; in the whole collection about 2.3% have one here.
TRPC4 agonist: opens the mouse TRPC4 cation channel. 310,000 tested, 0.49% active. HEK293 TRPC4beta/mu-opioid, Fluo4 calcium fluorescence; stronger effect = higher value. Q9QUQ5. B-score at 10 µM;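 active means B-score above 5 SD of library B-scores, and initial fluorescence ratio not above library mean plus 5 SD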;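 further: positive B-score marks a calcium rise read as TRPC4 activation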
Target sequence (Q9QUQ5 whole entry, looked up): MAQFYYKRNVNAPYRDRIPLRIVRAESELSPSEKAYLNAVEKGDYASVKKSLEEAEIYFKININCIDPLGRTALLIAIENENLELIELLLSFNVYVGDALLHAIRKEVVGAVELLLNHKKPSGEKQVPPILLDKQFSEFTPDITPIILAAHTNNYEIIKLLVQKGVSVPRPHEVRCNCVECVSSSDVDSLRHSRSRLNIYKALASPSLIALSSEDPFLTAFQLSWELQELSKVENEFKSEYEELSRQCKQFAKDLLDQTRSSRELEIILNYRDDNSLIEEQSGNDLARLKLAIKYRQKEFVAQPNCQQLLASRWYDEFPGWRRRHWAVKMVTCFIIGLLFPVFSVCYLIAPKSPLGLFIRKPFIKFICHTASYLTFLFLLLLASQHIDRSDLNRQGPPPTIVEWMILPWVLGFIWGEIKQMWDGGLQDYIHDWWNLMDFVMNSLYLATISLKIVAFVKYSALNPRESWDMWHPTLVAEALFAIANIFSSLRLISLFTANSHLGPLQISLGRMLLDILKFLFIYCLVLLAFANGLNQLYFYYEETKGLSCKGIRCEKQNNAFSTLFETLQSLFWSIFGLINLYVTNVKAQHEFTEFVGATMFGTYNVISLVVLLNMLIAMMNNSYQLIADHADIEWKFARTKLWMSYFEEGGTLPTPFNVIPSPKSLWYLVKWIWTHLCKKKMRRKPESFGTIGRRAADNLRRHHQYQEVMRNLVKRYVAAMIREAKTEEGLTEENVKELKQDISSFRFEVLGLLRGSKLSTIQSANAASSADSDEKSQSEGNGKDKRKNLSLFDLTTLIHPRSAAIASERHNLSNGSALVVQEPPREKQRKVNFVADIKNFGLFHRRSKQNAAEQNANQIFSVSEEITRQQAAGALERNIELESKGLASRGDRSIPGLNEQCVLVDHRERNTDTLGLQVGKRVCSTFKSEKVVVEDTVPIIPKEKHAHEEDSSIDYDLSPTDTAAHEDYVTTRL
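Technique: kinetic Fluo4 calcium fluorescence; Test system: TRPC4beta and mu-opioid receptor HEK293 stable cells; Measure: B-scored integrated calcium fluorescence ratio; Benchmarks: low control buffer alone, high control maximal DAMGO; Schedule: 45 min room-temperature Fluo4 loading, 110 s read.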
TRPC4 PAM: TRPC4 (mouse) allosteric potentiation; 310,000 tested, 0.42% active; HEK293 TRPC4beta/mu-opioid, DAMGO EC20, Fluo-4 Ca2+ flux; stronger effect = higher value; AID 2227; B-score at 10 µM; Q9QUQ5;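 active means B-score of calcium response area above 5 SD of library B-scores, with initial fluorescence ratio within 5 SD of library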;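 further: B-score of integrated fluorescence ratio over time as area under calcium response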
TRPC6 act: activators of mouse TRPC6 channel; HEK293-TRPC6 membrane potential dye fluorescence; stronger effect = higher value; B-score at 10 µM; 310,000 tested, 0.13% active; AID 2550;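 active means B-score of the integrated fluorescence ratio above library mean plus 3 SD, and starting fluorescence ratio within library mean plus 5 SD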;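 further: higher score means more depolarization so channel activation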
TRPC6 inh: blocks the mouse TRPC6 cation channel; HEK293-TRPC6, membrane potential dye, ACh-evoked depolarization; stronger effect = lower value; 310,000 tested, 1.1% active; Q61143; B-score at 10 µM;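 active means B-score under library mean minus 3 SD, initial fluorescence not abnormally high, positive integrated signal ratio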;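 further: B-score derived from integrated fluorescence ratio over the kinetic read; more negative B-score means stronger inhibition of depolarization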
TRPC4 block: blocks the mouse TRPC4 cation channel; 300,000 tested, 0.39% active; HEK293 TRPC4beta/mu-opioid, DAMGO-evoked Fluo4 calcium flux; stronger effect = lower value; B-score at 10 µM;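 active means B-score over 3 SD under the library average, no early fluorescence shift, positive overall ratio signal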
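test system = HEK293 cells with stable TRPC4beta plus mu-opioid receptor expression | detection = Fluo4 Ca2+ flux fluorescence | read-out = integrated fluorescence ratio relative to baseline, converted to per-well B score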
* = called active by the depositor.

For CCn1cc[n+](C)c1P(c1ccccc1)c1ccccc1 the results were TRPC4 agonist 51*, TRPC4 PAM inactive, TRPC6 act inactive, TRPC6 inh inactive and TRPC4 block -5*.
For O=C(N/N=C/c1sc(N2CCOCC2)nc1-c1ccccc1)c1ccc(O)cc1 the results were TRPC4 agonist inactive, TRPC4 PAM inactive, TRPC6 act inactive, TRPC6 inh inactive and TRPC4 block inactive.
Screening CCC(=O)c1cc2c(C)cc(=O)oc2c(C)c1OC(=O)C(C)C returned TRPC4 agonist inactive, TRPC4 PAM inactive, TRPC6 act inactive, TRPC6 inh inactive and TRPC4 block -6*.
Screening O=C(Nc1cccnc1)C(Cc1ccccc1)n1cccc1 (stereo unspecified) returned TRPC4 agonist inactive, TRPC4 PAM inactive, TRPC6 act inactive, TRPC6 inh inactive and TRPC4 block inactive.
CN(C(=O)CN1CCN(c2ccccc2F)CC1)C1CCCc2ccccc21 (stereo unspecified) was read as TRPC4 agonist inactive, TRPC4 PAM inactive, TRPC6 act inactive, TRPC6 inh inactive and TRPC4 block inactive.
COc1ccc(CN2CCCC(C(=O)c3cccc(C(F)(F)F)c3)C2)cc1O (stereo unspecified) was read as TRPC4 agonist 62*, TRPC4 PAM inactive, TRPC6 act inactive, TRPC6 inh inactive and TRPC4 block -8*.
`CN(C(=O)Cn1nnc2ccccc2c1=O)C1CCCCC1` gave TRPC4 agonist inactive, TRPC4 PAM inactive, TRPC6 act inactive, TRPC6 inh inactive and TRPC4 block inactive.
Cc1ccc(S(=O)(=O)NCCC(=O)NCC(=O)Nc2c(C)cccc2C)cc1C was read as TRPC4 agonist inactive, TRPC4 PAM inactive, TRPC6 act inactive, TRPC6 inh inactive and TRPC4 block inactive.
Cc1ccccc1OCCC(=O)Nc1ccccc1C(=O)NC1CC1 was read as TRPC4 agonist inactive, TRPC4 PAM inactive, TRPC6 act inactive, TRPC6 inh inactive and TRPC4 block inactive.
Cc1cc(N2CCCCCC2)nc2ccc(F)cc12 was read as TRPC4 agonist inactive, TRPC4 PAM inactive, TRPC6 act inactive, TRPC6 inh inactive and TRPC4 block -6*.
`Nc1[nH]c2cc([N+](=O)[O-])ccc2c1-c1ccccn1` gave TRPC4 agonist inactive, TRPC4 PAM inactive, TRPC6 act inactive, TRPC6 inh inactive and TRPC4 block inactive.
O=C(N/N=C/c1ccco1)C1COc2ccccc2O1 (stereo unspecified) was read as TRPC4 agonist 111*, TRPC4 PAM inactive, TRPC6 act inactive, TRPC6 inh inactive and TRPC4 block inactive.
`CN1CCN(C(=O)c2cccc(S(=O)(=O)N3CCCCC3)c2)CC1` gave TRPC4 agonist inactive, TRPC4 PAM inactive, TRPC6 act inactive, TRPC6 inh inactive and TRPC4 block inactive.
Screening Cc1cccc(NC(=O)c2cc3c(=O)n4ccccc4nc3s2)c1 returned TRPC4 agonist inactive, TRPC4 PAM inactive, TRPC6 act inactive, TRPC6 inh inactive and TRPC4 block inactive.
`Cc1ccc2c(c1)N(C(=O)CCC(=O)Nc1ccccc1Br)CC(C)O2` (stereo unspecified) gave TRPC4 agonist inactive, TRPC4 PAM inactive, TRPC6 act inactive, TRPC6 inh inactive and TRPC4 block -9*.
Screening O=C(c1ccccc1F)N1CCN(c2ccc([N+](=O)[O-])cc2-n2cccc2)CC1 returned TRPC4 agonist inactive, TRPC4 PAM 18*, TRPC6 act inactive, TRPC6 inh inactive and TRPC4 block inactive.
Cc1nc2nc(-c3cccs3)[nH]c2cc1Br was read as TRPC4 agonist inactive, TRPC4 PAM inactive, TRPC6 act inactive, TRPC6 inh inactive and TRPC4 block inactive.
`O=C(Cc1ccc(Cl)cc1)NNC(=S)NC(=O)c1cccs1` gave TRPC4 agonist 107*, TRPC4 PAM inactive, TRPC6 act inactive, TRPC6 inh inactive and TRPC4 block inactive.
For Oc1ccc(-c2[nH]ncc2-c2cccc3cccnc23)c(O)c1 the results were TRPC4 agonist inactive, TRPC4 PAM inactive, TRPC6 act inactive, TRPC6 inh inactive and TRPC4 block inactive.
`Cc1cc(C)c(S(=O)(=O)NCCCn2ccnc2)c(C)c1` gave TRPC4 agonist 68*, TRPC4 PAM inactive, TRPC6 act inactive, TRPC6 inh inactive and TRPC4 block inactive.
Cc1cc(C)n(CCNC(=O)c2ccco2)n1 was read as TRPC4 agonist inactive, TRPC4 PAM inactive, TRPC6 act inactive, TRPC6 inh inactive and TRPC4 block inactive.
For Cc1cc(C)nc(Nc2nc(=O)c3ccccc3s2)n1 the results were TRPC4 agonist inactive, TRPC4 PAM 55*, TRPC6 act inactive, TRPC6 inh inactive and TRPC4 block inactive.
COc1ccc(NC(=O)Nc2nnc(Cc3ccc(F)cc3)s2)cc1 was read as TRPC4 agonist inactive, TRPC4 PAM inactive, TRPC6 act inactive, TRPC6 inh inactive and TRPC4 block inactive.
Screening CCOC(=O)c1c(NC(=O)C(NCCN(C)C)c2ccccc2)sc2c1CCCC2 (stereo unspecified) returned TRPC4 agonist inactive, TRPC4 PAM inactive, TRPC6 act inactive, TRPC6 inh inactive and TRPC4 block inactive.
`COc1ccc(C(=O)c2no[n+]([O-])c2C(=O)c2ccc(OC)cc2)cc1` gave TRPC4 agonist inactive, TRPC4 PAM 53*, TRPC6 act inactive, TRPC6 inh inactive and TRPC4 block inactive.
For O=C(CS(=O)CC(=O)N(CC(=O)NC1CCCC1)c1ccccc1F)Nc1ccc(F)cc1 (stereo unspecified) the results were TRPC4 agonist inactive, TRPC4 PAM inactive, TRPC6 act inactive, TRPC6 inh inactive and TRPC4 block inactive.
For CCCN(C(=O)CSCc1ccc(Cl)cc1)c1c(N)n(Cc2ccccc2)c(=O)[nH]c1=O the results were TRPC4 agonist inactive, TRPC4 PAM inactive, TRPC6 act inactive, TRPC6 inh inactive and TRPC4 block inactive.
NC1=NC[C@H](Cc2ccc(O)cc2)N1CC1CCCCC1 was read as TRPC4 agonist 76*, TRPC4 PAM inactive, TRPC6 act inactive, TRPC6 inh inactive and TRPC4 block inactive.
Cc1cc(C)cc(N(CC(=O)Nc2ccc(C(F)(F)F)cc2)S(=O)(=O)c2c(C)[nH]c(=O)[nH]c2=O)c1 was read as TRPC4 agonist inactive, TRPC4 PAM inactive, TRPC6 act inactive, TRPC6 inh inactive and TRPC4 block inactive.
